Experimental data gathered from unrelated publications.
Lines come from different studies, so protocols differ.
Target: Rho-associated protein kinase 1 (ROCK1, Homo sapiens, UniProt Q13464)

Compound	observed	action	method	concentration	quantity	value
COc1ncccc1-c1cnn2ccc(N3CCN(C(=O)OC(C)C)CC3)nc12	binding		competition with immobilised ligand	1 µM	remaining binding	95%
Cn1cncc1[C@](O)(COc1ccc(C#N)cc1-c1ccc(OC(F)(F)F)cc1)c1ccc(C#N)cc1	cell-free assay		competition with immobilised ligand	1 µM	remaining binding	100%
COc1cc(Nc2ncc(F)c(Nc3ccc4c(n3)NC(=O)C(C)(C)O4)n2)cc(OC)c1OC	binding			10 µM	inhibition	86%
O=c1[nH]c2ccccc2n1C1CCN(Cc2ccc(-c3[nH]c4cc5ncnc5cc4nc3-c3ccccc3)cc2)CC1	cell-free assay			0.5 µM	remaining signal	101%
N#CC1(c2ccccn2)CCN(Cc2cc(C(=O)O)c(=O)n3ccccc23)CC1	cell-free assay		competition with immobilised ligand	1 µM	remaining binding	86%
C#Cc1n[nH]c2c(-c3cn([C@@H](C)c4ccccn4)c(=O)[nH]c3=O)cc(F)cc12	enzyme activity	inhibitor		0.1 µM	inhibition	6.5%
Cn1cc(-c2cccc(N3CCc4c(sc5c4CC(C)(C)C5)C3=O)c2CO)cc(Nc2ccncn2)c1=O	enzyme activity	inhibitor		1 µM	inhibition	1%
CC(C)(C)c1cc(C=C(C#N)C#N)cc(Br)c1O	enzyme activity	inhibitor		0.5 µM	remaining activity	82.9%
Cn1cc(-c2cc(F)cc(N3CCn4c(cc5c4CCCC5)C3=O)c2CO)cc(Nc2ccc(N3CCN(C4COC4)CC3)cn2)c1=O	enzyme activity	inhibitor		0.1 µM	inhibition	0%
Nc1ncc(-c2nc(N3CCOCC3)nc(N3CCOCC3)n2)c(C(F)F)n1	binding		competition with immobilised ligand	10 µM	remaining binding	99%
